Consider 23 compounds from ChEMBL document CHEMBL3865817, “Synthesis and biological evaluation of C(5)-substituted derivatives of leukotriene biosynthesis inhibitor BRP-7” (Eur J Med Chem, 2016).

Experiment [1] deals with T1, Arachidonate 5-lipoxygenase-activating protein (Homo sapiens) (UniProt P20292).
T1 sequence (whole entry): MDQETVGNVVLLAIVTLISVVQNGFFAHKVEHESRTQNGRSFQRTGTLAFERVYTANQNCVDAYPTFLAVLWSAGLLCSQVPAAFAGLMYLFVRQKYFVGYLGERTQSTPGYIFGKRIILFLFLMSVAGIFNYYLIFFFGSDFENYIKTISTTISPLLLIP
As to the kind of experiment: Inhibition of FLAP in human neutrophils assessed as suppression of A23187-stimulated 5-LO product formation using arachidonic acid as substrate measured as residual activity at 1 uM preincubated for 15 mins followed by A23187/arachidonic acid addition after 10 mins RP-HPLC/UV analysis relative to control. Summed up:
(§1)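 Neutrophils were isolated from human blood by dextran sedimentation, Nycoprep centrifugation and hypotonic lysis of erythrocytes, then resuspended in PGC buffer (PBS pH 7.4, 1 mg/ml glucose, 1 mM CaCl2). Cells were pre-incubated with compound or vehicle (0.1% DMSO) for 15 min at 37 °C, stimulated with 2.5 µM A23187 for 10 min, and stopped with methanol. Internal standard PGB1. 5-LO products (LTB4, its trans isomers, 5-H(P)ETE) were measured by HPLC.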

Experiment [2] addresses T2, Arachidonate 5-lipoxygenase-activating protein (Homo sapiens, UniProt P20292).
T2 sequence (P20292 whole entry): T1 sequence (whole entry)
Put plainly: (§2) Inhibition of FLAP in human neutrophils assessed as suppression of A23187-stimulated 5-LO product formation using arachidonic acid as substrate preincubated for 15 mins followed by A23187/arachidonic acid addition after 10 mins RP-HPLC/UV analysis. Summed up:
as §1

For experiment [3], the target named is T3, Polyunsaturated fatty acid 5-lipoxygenase (Homo sapiens) (UniProt P09917).
T3 sequence (whole entry): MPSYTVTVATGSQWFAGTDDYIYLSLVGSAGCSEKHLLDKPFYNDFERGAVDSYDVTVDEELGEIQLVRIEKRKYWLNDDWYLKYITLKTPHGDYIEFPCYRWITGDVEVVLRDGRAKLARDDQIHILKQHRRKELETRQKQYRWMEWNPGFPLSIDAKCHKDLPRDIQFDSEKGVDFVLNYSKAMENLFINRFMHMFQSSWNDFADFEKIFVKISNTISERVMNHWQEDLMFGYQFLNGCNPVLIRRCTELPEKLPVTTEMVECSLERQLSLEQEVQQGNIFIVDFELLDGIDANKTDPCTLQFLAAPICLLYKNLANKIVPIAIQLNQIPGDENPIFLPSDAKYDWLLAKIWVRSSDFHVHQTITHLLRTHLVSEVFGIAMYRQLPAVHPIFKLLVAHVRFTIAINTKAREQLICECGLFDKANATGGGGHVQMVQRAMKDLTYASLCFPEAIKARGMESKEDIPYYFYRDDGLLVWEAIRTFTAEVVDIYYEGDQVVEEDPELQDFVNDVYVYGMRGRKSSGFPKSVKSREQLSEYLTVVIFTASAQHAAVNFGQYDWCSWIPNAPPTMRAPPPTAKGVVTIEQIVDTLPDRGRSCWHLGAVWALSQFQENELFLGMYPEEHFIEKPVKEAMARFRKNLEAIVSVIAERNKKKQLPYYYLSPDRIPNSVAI
The note with it: 3 uM.

Experiment [4] has as its target T1, Arachidonate 5-lipoxygenase-activating protein (Homo sapiens). As to the kind of experiment: Inhibition of FLAP in human neutrophils assessed as suppression of A23187-stimulated 5-LO product formation using arachidonic acid as substrate measured as residual activity at 10 uM preincubated for 15 mins followed by A23187/arachidonic acid addition after 10 mins RP-HPLC/UV analysis relative to control. In short, it runs like this:
as §1

For experiment [5], the target named is T2, Arachidonate 5-lipoxygenase-activating protein. Put plainly: Inhibition of FLAP in human monocytes assessed as suppression of A23187-stimulated 5-LO product formation using 10 uM arachidonic acid as substrate preincubated for 15 mins followed by A23187/arachidonic acid addition after 10 mins by RP-HPLC/UV analysis. In kind it is cell-based.
For experiment [6] the target is unchanged. Put plainly: Inhibition of FLAP in human monocytes assessed as suppression of A23187-stimulated 5-LO product formation preincubated for 15 mins followed by A23187 after 10 mins RP-HPLC/UV analysis. The experiment is classed as cell-based.
Experiment [7] has the same target. As to the kind of experiment: Inhibition of FLAP in human monocytes assessed as suppression of fMLP/LPS-stimulated cys-LT formation preincubated for 15 mins measured after 10 mins by ELISA. In kind it is cell-based.
Experiment [8] has as its target T1, Arachidonate 5-lipoxygenase-activating protein (Homo sapiens). Put plainly: Potency index, ratio of BRP-7 IC50 to compound IC50 for FLAP in human neutrophils.
For experiment [9] the target is unchanged. Put plainly: Inhibition of FLAP (unknown origin) expressed in HEK293 cells co-expressing 5-LO assessed as suppression of A23187-stimulated 5-LO product formation at 0.3 uM using arachidonic acid as substrate preincubated for 15 mins followed by A23187/substrate addition by RP-HPLC analysis. In kind it is cell-based.
For experiment [10] the target is unchanged. The experiment is described as §2. In short, it runs like this:
as §1

pIC50: −log10 of the molar value. Activity calls are given as the source filed them. No cut-off for these calls is given here.

Consider `CC(C)Cc1ccc(C(C)c2nc3cc(OCc4ccccn4)ccc3n2Cc2ccccc2C(F)(F)F)cc1` (stereo not given), for which the Activity in experiment [1] is 0%. Also, in experiment [2], the pIC50 was 6.82.

With `CC(c1cc2ccccc2s1)N(O)C(N)=O` (stereo not given), the inhibition in [3] is over 80%. For `CC(C)Cc1ccc(C(C)c2nc3cc(OCc4ccccc4C#N)ccc3n2Cc2ccccc2Cl)cc1` (stereo not given), the Activity in [4] stood at 15.6%; in experiment [1], 39.9%. Besides, the negative-log IC50 (pIC50) in experiment [2] is 6.92.

On to `CC(C)Cc1ccc(C(C)c2nc3cc(OCc4ccc(OC(F)(F)F)cc4)ccc3n2Cc2ccccc2C(F)(F)F)cc1` (stereo not given), for which the Activity in experiment [1] worked out at 99.9%.

As to `CC(C)Cc1ccc(C(C)c2nc3cc(OCc4ccc(C#N)cc4)ccc3n2Cc2ccccc2C(F)(F)F)cc1` (stereo not given), the Activity in experiment [1] was determined as 71.1%. For `C=CCOc1ccc2c(c1)nc(C(C)c1ccc(CC(C)C)cc1)n2Cc1ccccc1C(F)(F)F` (stereo not given), the results for the Activity in experiment [4] and in [1] were 0.6% and 7.5%, respectively. Moreover, the pIC50 in [2] is 6.77. Consider `Cc1ccc(COc2ccc3c(c2)nc(C(C)c2ccc(CC(C)C)cc2)n3Cc2ccccc2C(F)(F)F)cc1` (stereo not given), for which the Activity was found to be 90.5% in experiment [4] and 92.6% in experiment [1]. In the case of `CCC#CCOc1ccc2c(c1)nc(C(C)c1ccc(CC(C)C)cc1)n2Cc1ccccc1C(F)(F)F` (stereo not given), the Activity in [1] was 55.6%. On to `Cc1ccccc1COc1ccc2c(c1)nc(C(C)c1ccc(CC(C)C)cc1)n2Cc1ccccc1C(F)(F)F` (stereo not given), for which the figures for the Activity in experiment [4] and in experiment [1] were 89.7% and 97.1%, respectively. Turning to `CC(C)=CCOc1ccc2c(c1)nc(C(C)c1ccc(CC(C)C)cc1)n2Cc1ccccc1C(F)(F)F` (stereo not given), the Activity in [1] amounted to 60.2%.

With `COC(=O)COc1ccc2c(c1)nc(C(C)c1ccc(CC(C)C)cc1)n2Cc1ccccc1C(F)(F)F` (stereo not given), in experiment [1], the Activity worked out at 1.9%. In experiment [2], the pIC50 was 6.68. `CC(C)Cc1ccc(C(C)c2nc3cc(C#N)ccc3n2Cc2ccccc2Cl)cc1` (stereo not given): the pIC50 in experiment [5] was 7.46; in [6], 7.59; in [7], 7.92; in experiment [2], 7.15. Moreover, the Activity in experiment [1] was 0%. Further, the Ratio IC50 in [8] amounted to 4.4. For the same compound, the inhibition entry in [9] is “Active”. Moreover, the inhibition result in experiment [10] was “Dose-dependent effect”. For `CC(C)Cc1ccc(C(C)c2nc3cc(OCc4ccc(C(C)(C)C)cc4)ccc3n2Cc2ccccc2C(F)(F)F)cc1` (stereo not given), the results for the Activity in experiment [4] and in experiment [1] were 94% and 94.9%, respectively. Taken in the same sequence, the figures for `CC(C)Cc1ccc(C(C)c2nc3cc(OCc4ccc(C(F)(F)F)cc4)ccc3n2Cc2ccccc2C(F)(F)F)cc1` (stereo not given) were 94.3% and 91.7%.

With `CC(C)Cc1ccc(C(C)c2nc3cc(OCc4cccc(F)c4)ccc3n2Cc2ccccc2C(F)(F)F)cc1` (stereo not given), the Activity in experiment [4] came to 85.9%; in experiment [1], 92%. For the compound `CC(C)Cc1ccc(C(C)c2nc3cc(OCc4ccccc4C(F)(F)F)ccc3n2Cc2ccccc2C(F)(F)F)cc1` (stereo not given), in [1], the Activity was found to be 90.9%. Take `COc1ccc(COc2ccc3c(c2)nc(C(C)c2ccc(CC(C)C)cc2)n3Cc2ccccc2C(F)(F)F)cc1` (stereo not given): the values for the Activity in experiment [4] and in experiment [1] were 80.1% and 81.6%, respectively. `CC(C)c1ccc2c(c1)c(SC(C)(C)C)c(CC(C)(C)C(=O)O)n2Cc1ccc(Cl)cc1`: in experiment [1], the Activity worked out at 2.7%. Besides, in experiment [9], the inhibition entry was “Active”. Consider `CC(C)Cc1ccc(C(C)c2nc3cc(OCc4ccccc4Cl)ccc3n2Cc2ccccc2C(F)(F)F)cc1` (stereo not given), for which the Activity in [4] and in experiment [1] was 92.2% each time. Turning to `CC(C)Cc1ccc(C(C)c2nc3cc(OCc4ccccc4C#N)ccc3n2Cc2ccccc2C(F)(F)F)cc1` (stereo not given), the Activity in experiment [1] was determined as 65.2%. As for `CC(C)Cc1ccc(C(C)c2nc3cc(OCc4ccc(Br)cc4)ccc3n2Cc2ccccc2C(F)(F)F)cc1` (stereo not given), the Activity in experiment [4] stood at 94.4%; in experiment [1], 108%. For the compound `CCCCOc1ccc2c(c1)nc(C(C)c1ccc(CC(C)C)cc1)n2Cc1ccccc1C(F)(F)F` (stereo not given), the Activity in experiment [1] turned out to be 58.1%. On to `Cc1cccc(COc2ccc3c(c2)nc(C(C)c2ccc(CC(C)C)cc2)n3Cc2ccccc2C(F)(F)F)c1` (stereo not given), for which the Activity in [1] is 98.2%.
